Shown are actives, neighbours in structure and some others; about 3.5% of the full set was active somewhere.
RGS4 pot = RGS4 potentiation or activation; AID 463111; B-score at 10 µM; HEK293 M3R/inducible RGS4, carbachol calcium flux Fluo4; active compounds read low; 310,000 compounds, 0.92% hits;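 active = B-score of the integrated calcium signal more than 4 SD below the library mean, with starting fluorescence not abnormally high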;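 also: negative B-score means reduced calcium response which marks RGS4 activation or potentiation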
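Detection: kinetic calcium fluorescence imaging with Fluo4-AM dye, 2 µM / Material: HEK293 cells with stable M3R and inducible RGS4 / Schedule: recording 10 s baseline at 1 Hz, 100 s post-agonist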
MrgX1 ag = activates human MrgX1 receptor signaling; Q96LB2; MrgX1-HEK293 cells, Fluo-4 calcium fluorescence, agonist mode; active compounds read high; B-score at 10 µM; 310,000 compounds, 0.44% hits;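 active = calcium response B-score plate-corrected fluorescence ratio at least 3 library SD, with starting fluorescence B-score inside 5 SD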
Target sequence (Q96LB2 whole entry, looked up): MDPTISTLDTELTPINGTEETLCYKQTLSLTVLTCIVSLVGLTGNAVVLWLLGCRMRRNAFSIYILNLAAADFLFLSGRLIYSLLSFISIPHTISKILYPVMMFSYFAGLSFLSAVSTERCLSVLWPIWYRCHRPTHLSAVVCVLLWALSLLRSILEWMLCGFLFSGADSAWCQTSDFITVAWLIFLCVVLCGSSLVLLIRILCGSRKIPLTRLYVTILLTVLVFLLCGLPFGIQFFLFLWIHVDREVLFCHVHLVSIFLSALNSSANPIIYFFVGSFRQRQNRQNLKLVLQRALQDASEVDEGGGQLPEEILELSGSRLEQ
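Material – MrgX1-expressing HEK293 cells · Input – 15,000 cells seeded per well · Dosing – compound as first of three additions · Times – overnight seeding, then 1 h dark dye loading · Measured by – kinetic Fluo-4 NW fluorescence of intracellular calcium · Read-out – B-scored fluorescence response ratio · Benchmarks – positive and negative control wells on each plate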
MrgX1 antagonist = human MrgX1 receptor antagonism, primary screen | MRGX1-HEK293 calcium flux, Fluo-4, BAM8-22 antagonism; active compounds read low | B-score at 10 µM | 310,000 compounds, 1.3% hits | AID 588676;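 active = calcium-response B-score plate-corrected more than 3 library SD below zero, starting fluorescence within 5 deviations, no agonist response on first addition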;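 also: peak minus trough fluorescence over baseline after final BAM8-22 challenge near maximal dose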
MrgX1 PAM = human MrgX1 positive allosteric modulation, primary screen. Q96LB2. MrgX1-HEK293, Fluo-4 calcium flux, FDSS; active compounds read high. B-score at 10 µM. 310,000 compounds, 0.63% hits;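 active = plate-corrected calcium response at least 3 library SD above typical, normal starting fluorescence, not activating the receptor alone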;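 also: compound read alongside a low EC10 to EC30 dose of BAM8-22 agonist; peak minus trough fluorescence over baseline measured at the second addition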
RGS4 inh = human RGS4 inhibition. HEK293 M3R/RGS4 inducible, Fluo-4 calcium flux; active compounds read high; triggered by carbachol at its EC20. B-score at 10 µM. P49798. 310,000 compounds, 0.45% hits;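 active = B-score, a plate-corrected calcium signal, over three deviations above library mean, with baseline fluorescence within five deviations of library mean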;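 also: RGS4 expression induced by doxycycline in cells with stable M3 receptor; B-score is computed from the integrated fluorescence ratio over baseline after carbachol; higher B-score means a larger calcium signal and so more RGS4 inhibition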
Target sequence (P49798 whole entry, looked up): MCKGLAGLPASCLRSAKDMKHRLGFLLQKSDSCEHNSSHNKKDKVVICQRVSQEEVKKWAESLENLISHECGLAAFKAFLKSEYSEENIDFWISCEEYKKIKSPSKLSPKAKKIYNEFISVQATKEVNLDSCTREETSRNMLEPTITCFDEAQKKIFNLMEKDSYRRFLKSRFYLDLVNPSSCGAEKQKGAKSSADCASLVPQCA
Numbers without * were called inactive; i = inactive; . = no result shown.

SMILES	RGS4 pot	MrgX1 ag	MrgX1 antagonist	MrgX1 PAM	RGS4 inh
Cc1cccc(NC(=S)NNC(=O)c2ccc(Br)o2)c1	i	i	i	i	i
COc1ccccc1/C=C1\Cc2ccccc2C1=O	i	i	i	i	i
O=C(NCC1CCCO1)c1nn2c(C(F)(F)F)cc(-c3cc(Br)cs3)nc2c1Br (centres undefined)	i	33.3*	i	i	i
CCOC(=O)C1=C(C)N=c2s/c(=C/c3cccc(OCC(=O)O)c3)c(=O)n2C1c1ccc(F)cc1 (centres undefined)	i	i	i	i	i
Cc1nn(-c2ccccc2)c(Cl)c1/C=N/NC(=O)OC(C)(C)C	-7.99*	i	i	i	i
O=C(Cc1c[nH]c2ccccc12)N/N=C/c1ccccc1O	i	i	i	i	i
COc1cccc(-c2nnc(SCC(=O)NCc3ccc4c(c3)OCO4)n2Cc2ccco2)c1	i	i	i	i	i
CC(C)(C)OC(=O)NCCCC1=CC2=CC(=O)C(C)(OC(=O)c3ccc(Cl)nc3)C(=O)C2=CO1 (centres undefined)	i	i	-5.01*	i	i
Cc1ccc(S(=O)(=O)CCC(=O)c2cccc([N+](=O)[O-])c2)cc1	i	33*	i	i	i
CC1=C/C(=N\OS(=O)(=O)c2ccccc2)C(C(C)C)=CC1=O	.	i	-4.55*	i	.
C=CCOCC(O)CS(=O)(=O)Cc1ccc(Cl)cc1 (centres undefined)	i	i	i	i	i
CCOC(=O)Cc1csc(NC(=O)CCCCCN2C(=O)c3ccccc3C2=O)n1	i	i	i	i	i
CCN(CC)CCOC(c1ccccc1)c1ccc(C)cc1 (centres undefined)	i	i	i	i	i
C#CCNC(=O)C1=C[C@@H](c2ccc(C#C)cc2)[C@H](CCCO)[C@@H](OCC)O1	i	i	-8.35*	i	i
CCCCC(=O)N(c1ccc(C(=O)O)cc1)c1nc(-c2ccc(Cl)cc2)c(CC)s1	-7.37*	i	i	i	i
Cc1ccc(C(=O)/C=C/c2cc(Br)cc(Br)c2O)o1	i	i	-5.3*	i	i
CN(C)C1=NC[C@H](Cc2ccccc2)N1CC1CCC(C(C)(C)C)CC1 (some centres undefined)	i	i	-6.23*	i	i
CCn1ccnc1CN1CCc2c([nH]c3ccccc23)C1C(C)(C)C (centres undefined)	i	i	i	i	i
COC(=O)C1CSC(c2ccc(Cl)cc2)N1C(=O)c1ccccc1 (centres undefined)	i	i	i	i	i
Cc1ccc(NC(=O)CNC(=O)c2ccco2)nc1	i	i	i	i	i
CC(C)CN(CC(C)C)S(=O)(=O)N1CCC(C(=O)NCCc2ccc(Cl)cc2)CC1	i	i	-7.56*	i	i
CN(C)C(=O)c1cc(C(=O)c2ccc(F)cc2C(F)(F)F)c[nH]1	i	i	i	i	i
O=C(c1ccc(Cl)c(S(=O)(=O)N2CCCCC2)c1)N1CCN(c2ccccc2)CC1	i	i	i	i	i
CC1CN(S(=O)(=O)c2ccc(C(=O)Nc3nnc(-c4ccc5c(c4)CCCC5)o3)cc2)CC(C)O1 (centres undefined)	-7.27*	i	i	i	i
Cc1ccccc1SCC(=O)Nc1cc(C(F)(F)F)ccc1N1CCOCC1	i	i	i	11*	i
SMILES	RGS4 pot	MrgX1 ag	MrgX1 antagonist	MrgX1 PAM	RGS4 inh
CCN(CC)C1=C(Cl)C(=O)C(Cl)C12OCCO2 (centres undefined)	i	i	i	i	i
O=[N+]([O-])c1ccc(NC(=S)NCCc2ccc(Cl)cc2)cc1	i	i	-5.97*	i	i
CN1CCN(c2ccccc2/C=C2/C(=O)Nc3ccccc32)CC1	-8.54*	i	i	i	i
CCC(CC)CN1CCN=C1Nc1ccccc1	.	i	i	i	.
COc1ccccc1C(C)Nc1nc(-c2cccnc2)nc2ccccc12 (centres undefined)	-7.12*	i	i	i	i
Cc1nn(-c2ccccc2)c(C)c1/C=N/NC(=O)c1cc(-c2cccs2)[nH]n1	i	i	i	i	i
CCC(C)(C)NC(=O)/C=C/c1cnc2ccccc2n1	i	i	-4.75*	i	i
CCOc1ccc(S(=O)(=O)Nc2cccc(C(=O)NCC(c3ccc(OC)cc3)N3CCOCC3)c2)cc1 (centres undefined)	i	i	i	i	i
Cc1ccc(NC(=O)CCCn2c(=S)[nH]c3ccsc3c2=O)cc1C	i	i	i	i	i
CSCC[C@H](NC(=O)N1CCn2c1nc1ccccc12)C(=O)NCc1ccccc1	i	i	i	i	i
COc1ccc(Cl)cc1/C=C(\C#N)C(N)=O	i	29.7*	i	i	i
CC(C)(C)c1ccc(/C=C/C(=O)Nc2nncs2)cc1	i	i	-4.84*	i	i
COc1cccc(CNc2nc(-c3cccnc3)nc3ccccc23)c1	i	i	i	i	i
CC(=O)c1cccc(CN(C)CC2CCCN(CCc3ccccc3C)C2)c1 (centres undefined)	-7.05*	i	i	i	i
Cc1ccc(S(=O)(=O)N2CCN(C(=O)C3CSC4(C)CCC(=O)N34)CC2)cc1C (centres undefined)	i	i	i	i	i
CN1CCN(c2nc3ccccn3c(=O)c2/C=C(\C#N)S(=O)(=O)c2ccc(Cl)cc2)CC1	i	i	i	i	i
O=C(Nc1ccc(C(=O)O)cc1)/C(=C\C=C\c1ccccc1)NC(=O)c1ccccc1Br	-7.71*	i	i	i	i
CCCCCn1c(SCc2ccncc2)nc2cc(C(=O)NCc3ccco3)ccc2c1=O	-8.03*	i	i	i	i
CC[C@H]1CC2CN3CCc4c([nH]c5c([C@H]6C[C@H]7[C@H](CC)CN(C)[C@@H](Cc8c6[nH]c6ccccc86)[C@H]7C(=O)OC)c(OC)ccc45)C(C(=O)OC)(C2)C13	i	i	i	i	8.78*
O=C1CCCCC1C(Nc1ccc(Br)cc1)c1ccccc1 (centres undefined)	-7.53*	i	i	i	i
O=C1CCCC2=C1C(c1ccccc1)C1C(=O)c3ccccc3C1=N2 (centres undefined)	i	i	i	i	i
